In ChEMBL document CHEMBL3244044, “Synthesis and antitumor activity of halogen-substituted 4-(3,3-dimethyl-1-triazeno)quinolines” (J Med Chem, 1978):

Assays:
P388 [1] = experiment: Antitumor activity against mouse P388 cells allografted mouse assessed as host survival at 20 mg/kg, ip qd for 9 days relative to control; assay type: functional; settings: route intraperitoneal
Summary of the method: (§1)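 NCI protocol: groups of five to ten mice inoculated ip with approximately 10^6 P-388 or L1210 cells. Drug given over a range of dose levels starting 24 h after implantation, once daily for 9 consecutive days. Survival expressed as %T/C = (average survival of treated)/(average survival of control) × 100.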

P388 [2] = experiment: Antitumor activity against mouse P388 cells allografted mouse assessed as host survival at 30 mg/kg, ip qd for 9 days relative to control; assay type: functional; settings: route intraperitoneal; summary of the method: as §1
Mus musculus [3] = experiment: Toxicity in mouse L1210 cells allografted mouse at 30 mg/kg, ip qd for 9 days; assay type: organism-based; design: dose 30 mg/kg, route intraperitoneal; settings: in vivo, 216 h
Summary of the method: (§2)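 Groups of five to ten mice were inoculated ip with about 10^6 L1210 cells and dosed once daily for 9 consecutive days beginning 24 h post-implantation. Toxicity was taken as the average body weight change at the end of drug treatment.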

Mus musculus [4] = experiment: Toxicity in mouse L1210 cells allografted mouse at 40 mg/kg, ip qd for 9 days; assay type: organism-based; design: dose 40 mg/kg, route intraperitoneal; settings: in vivo, 216 h; summary of the method: as §2
L1210 [5] = experiment: Antitumor activity against mouse L1210 cells allografted mouse assessed as host survival at 30 mg/kg, ip qd for 9 days relative to control; assay type: functional; settings: route intraperitoneal; summary of the method: as §1
L1210 [6] = experiment: Antitumor activity against mouse L1210 cells allografted mouse assessed as host survival at 40 mg/kg, ip qd for 9 days relative to control; assay type: functional; settings: route intraperitoneal; summary of the method: as §1
Mus musculus [7] = experiment: Toxicity in mouse B16 cells allografted mouse at 50 mg/kg, ip qd for 9 days; assay type: organism-based; design: dose 50 mg/kg, route intraperitoneal; settings: in vivo, 216 h
Summary of the method: (§3)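 Mice bearing B16 melanoma, dosed ip once daily for 9 days from 24 h after tumor implantation. Toxicity is recorded as the average body weight change at the end of drug treatment.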

Mus musculus [8] = experiment: Toxicity in mouse B16 cells allografted mouse at 30 mg/kg, ip qd for 9 days; assay type: organism-based; design: dose 30 mg/kg, route intraperitoneal; settings: in vivo, 216 h; summary of the method: as §3
Mus musculus [9] = experiment: Toxicity in mouse B16 cells allografted mouse at 18 mg/kg, ip qd for 9 days; assay type: organism-based; design: dose 18 mg/kg, route intraperitoneal; settings: in vivo, 216 h; summary of the method: as §3
B16 [10] = experiment: Antitumor activity against mouse B16 cells allografted mouse assessed as host survival at 50 mg/kg, ip qd for 9 days relative to control; assay type: functional; settings: route intraperitoneal
Summary of the method: (§4)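 B16 melanoma-bearing mice given drug ip once daily for 9 days, starting 24 h after tumor implantation. Read-out is average survival in days, expressed as %T/C = (average survival of treated mice)/(average survival of control mice) × 100.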

B16 [11] = experiment: Antitumor activity against mouse B16 cells allografted mouse assessed as host survival at 30 mg/kg, ip qd for 9 days relative to control; assay type: functional; settings: route intraperitoneal; summary of the method: as §4
B16 [12] = experiment: Antitumor activity against mouse B16 cells allografted mouse assessed as host survival at 18 mg/kg, ip qd for 9 days relative to control; assay type: functional; settings: route intraperitoneal; summary of the method: as §4
[13] = Binding affinity to synthetic melanin at 5.8 mg/100 mL after 15 mins by UV-spectroscopic analysis; assay type: physicochemical; settings: 0.25 h
Summary of the method: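 Synthetic melanin was made from DL-Dopa with tyrosinase in 0.1 M phosphate pH 6.6 at 37 °C for 4 h. Melanin suspension (1.1 mg dry weight) was mixed with phosphate buffer (0.05 M, pH 6.4, 5% Me2SO), water, and 1 mL of drug solution (5.8 mg/100 mL). The mixture was shaken 15 min at room temperature and filtered. Unbound drug in the filtrate was measured by UV against a drug-free blank.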

Mus musculus [14] = experiment: Toxicity in mouse P388 cells allografted mouse at 20 mg/kg, ip qd for 9 days; assay type: organism-based; design: dose 20 mg/kg, route intraperitoneal; settings: in vivo, 216 h
Summary of the method: (§5)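 NCI protocol. Groups of five to ten mice were inoculated intraperitoneally with about 10^6 tumor cells. Drug was given ip once daily for 9 consecutive days, starting 24 h after tumor implantation, over a range of dose levels. Toxicity was read as the average body weight change at the end of drug treatment.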

Mus musculus [15] = experiment: Toxicity in mouse P388 cells allografted mouse at 30 mg/kg, ip qd for 9 days; assay type: organism-based; design: dose 30 mg/kg, route intraperitoneal; settings: in vivo, 216 h; summary of the method: as §5
Mus musculus [16] = experiment: Toxicity in mouse P388 cells allografted mouse at 80 mg/kg, ip qd for 9 days; assay type: organism-based; design: dose 80 mg/kg, route intraperitoneal; settings: in vivo, 216 h; summary of the method: as §5
P388 [17] = experiment: Antitumor activity against mouse P388 cells allografted mouse assessed as host survival at 40 mg/kg, ip qd for 9 days relative to control; assay type: functional; settings: route intraperitoneal; summary of the method: as §1
P388 [18] = experiment: Antitumor activity against mouse P388 cells allografted mouse assessed as host survival at 60 mg/kg, ip qd for 9 days relative to control; assay type: functional; settings: route intraperitoneal; summary of the method: as §1
P388 [19] = experiment: Antitumor activity against mouse P388 cells allografted mouse assessed as host survival at 80 mg/kg, ip qd for 9 days relative to control; assay type: functional; settings: route intraperitoneal; summary of the method: as §1
Mus musculus [20] = experiment: Toxicity in mouse L1210 cells allografted mouse at 70 mg/kg, ip qd for 9 days; assay type: organism-based; design: dose 70 mg/kg, route intraperitoneal; settings: in vivo, 216 h; summary of the method: as §2
Mus musculus [21] = experiment: Toxicity in mouse L1210 cells allografted mouse at 80 mg/kg, ip qd for 9 days; assay type: organism-based; design: dose 80 mg/kg, route intraperitoneal; settings: in vivo, 216 h; summary of the method: as §5
Mus musculus [22] = experiment: Toxicity in mouse L1210 cells allografted mouse at 90 mg/kg, ip qd for 9 days; assay type: organism-based; design: dose 90 mg/kg, route intraperitoneal; settings: in vivo, 216 h; summary of the method: as §5
L1210 [23] = experiment: Antitumor activity against mouse L1210 cells allografted mouse assessed as host survival at 70 mg/kg, ip qd for 9 days relative to control; assay type: functional; settings: route intraperitoneal; summary of the method: as §1
L1210 [24] = experiment: Antitumor activity against mouse L1210 cells allografted mouse assessed as host survival at 80 mg/kg, ip qd for 9 days relative to control; assay type: functional; settings: route intraperitoneal; summary of the method: as §1
L1210 [25] = experiment: Antitumor activity against mouse L1210 cells allografted mouse assessed as host survival at 90 mg/kg, ip qd for 9 days relative to control; assay type: functional; settings: route intraperitoneal; summary of the method: as §1
Mus musculus [26] = experiment: Toxicity in mouse P388 cells allografted mouse at 40 mg/kg, ip qd for 9 days; assay type: organism-based; design: dose 40 mg/kg, route intraperitoneal; settings: in vivo, 216 h; summary of the method: as §5
Mus musculus [27] = experiment: Toxicity in mouse P388 cells allografted mouse at 60 mg/kg, ip qd for 9 days; assay type: organism-based; design: dose 60 mg/kg, route intraperitoneal; settings: in vivo, 216 h; summary of the method: as §5

**Q.** For `CN(C)/N=N\c1ccnc2c(Cl)cccc12`, which T/C (P388 [1]) is on record?
**A.** 172%

**Q.** And the T/C (P388 [2])?
**A.** 167%

**Q.** And the Activity (Mus musculus [3])?
**A.** 0%

**Q.** What about the Activity (Mus musculus [4]) of the same compound?
**A.** -4.9%

**Q.** What about the T/C (L1210 [5]) of the same compound?
**A.** 165%

**Q.** And the T/C (L1210 [6])?
**A.** 155%

**Q.** What about the Activity (Mus musculus [7]) of the same compound?
**A.** -3.9%

**Q.** And the Activity (Mus musculus [8])?
**A.** -2.9%

**Q.** And the Activity (Mus musculus [9])?
**A.** -0.3%

**Q.** And the Survival (B16 [10])?
**A.** 20.8 days

**Q.** What about the T/C (B16 [10]) of the same compound?
**A.** 99%

**Q.** And the Survival (B16 [11])?
**A.** 21.3 days

**Q.** What about the T/C (B16 [11]) of the same compound?
**A.** 101%

**Q.** And the Survival (B16 [12])?
**A.** 21.6 days

**Q.** What about the T/C (B16 [12]) of the same compound?
**A.** 103%

**Q.** And the Activity [13]?
**A.** 56.4%

**Q.** And the Activity (Mus musculus [14])?
**A.** -2.1%

**Q.** What about the Activity (Mus musculus [15]) of the same compound?
**A.** -15%

**Q.** For `CN(C)/N=N\c1ccnc2ccc(I)cc12`, which Activity (Mus musculus [16]) is on record?
**A.** 7.1%

**Q.** What about the T/C (P388 [17]) of the same compound?
**A.** 117%

**Q.** And the T/C (P388 [18])?
**A.** 133%

**Q.** What about the T/C (P388 [19]) of the same compound?
**A.** 123%

**Q.** And the Activity (Mus musculus [20])?
**A.** -23.8%

**Q.** And the Activity (Mus musculus [21])?
**A.** -8.2%

**Q.** And the Activity (Mus musculus [22])?
**A.** -6.4%

**Q.** And the T/C (L1210 [23])?
**A.** 148%

**Q.** What about the T/C (L1210 [24]) of the same compound?
**A.** 160%

**Q.** What about the T/C (L1210 [25]) of the same compound?
**A.** 158%

**Q.** And the Activity [13]?
**A.** 60.6%

**Q.** What about the Activity (Mus musculus [26]) of the same compound?
**A.** 10.5%

**Q.** And the Activity (Mus musculus [27])?
**A.** 2.6%
